Sampled rows, rich in hits. Any-hit rate of the full collection: about 1.5%.
VLA-4 inh: inhibition in human VLA-4 binding assay, primary screen, VLA-4 allosteric modulator project, MLPCN library, flow cytometry, VLA-4 expressing cells | ligand binding flow cytometry | inhibition, % (about 7 µM as worked out from the volumes in the protocol) | hit rate 0.2% among 330,000 | AID 2557, 2010; in the data active means inhibition above about 50%
Platelet DG rel: inhibitors of platelet dense granule secretion, primary screen, cell-based, MLPCN, human platelets; inhibition, %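 (compounds screened at 7.5 µM in platelet-rich plasma)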; human platelet-rich plasma, SFLLRN dense granule ATP release, luminescence; hit rate 0.22% among 300,000;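 active means mean replicate score, as percent of positive control, at or above 50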
Myeloid diff MLP: induction of myeloid progenitor differentiation, primary screen, cell-based, flow cytometry, MLPCN library. ER-HoxA9 myeloid progenitors, lysozyme-GFP differentiation. calls only at 10 µM. hit rate 1% among 360,000;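 active means normalized GFP-positive differentiation at or above the plate's own cutoff, the solvent-only control mean plus 3 SD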;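 further: cells exposed to compound for four days before flow analysis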
SENP1 inh: human SENP1 catalytic domain inhibitors, primary screen, biochemical, FRET, uHTS | recombinant SENP1 catalytic domain, CyPet-SUMO1-YPet FRET cleavage | Sentrin-specific protease 1 (Homo sapiens), Q9P0U3 | hit rate 0.21% among 360,000 | inhibition, % at 10 µM;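 active means inhibition at least 30% at 10 µM, raw YFP signal under a set limit, fluorescence ratio 0.5 to 1.5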;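 further: 0% = enzyme with DMSO and 100% = no enzyme wells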
Target sequence (Q9P0U3 419-644 limits assumed): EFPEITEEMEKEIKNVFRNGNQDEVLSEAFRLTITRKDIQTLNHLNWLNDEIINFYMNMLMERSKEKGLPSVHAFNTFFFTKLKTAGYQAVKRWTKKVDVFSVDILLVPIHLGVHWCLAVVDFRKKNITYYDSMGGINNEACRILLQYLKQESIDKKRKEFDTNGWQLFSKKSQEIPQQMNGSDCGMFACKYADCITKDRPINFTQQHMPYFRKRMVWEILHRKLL
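Compound: 10 µM single point, 0.5% DMSO; Test system: hSENP1 catalytic domain, recombinant; Timing: 50 min reaction at room temperature; Technique: FRET, CFP and YFP emission; Control set: no-enzyme wells low, DMSO-plus-enzyme wells high control.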
Myeloid diff CP1: inducers of myeloid progenitor differentiation, confirmation, cell-based, GFP/Mac1 flow cytometry, cherry pick 01; shares compounds with Myeloid diff MLP; ER-HoxA9 myeloid progenitors, GFP/Mac1 double-positive flow; calls only; hit rate 2% among 2,300; AID 651706, 2012;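 active means share of green or green-and-red cells above 9 and 9% in run 1 or 4 and 3% in run 2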
GFP autofluor: counter-screen for myeloid differentiation promoters: compound fluorescence; ER-HoxA9 myeloid progenitors, no estrogen, GFP autofluorescence flow cytometry; vehicle wells 0%, positive control 100%; hit rate 7.4% among 2,300; fluorescence response, % (test concentration not listed); shares compounds with Myeloid diff MLP;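 active means over 5% cells positive for green fluorescent reporter, or over 2% positive for both it and APC stain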;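 further: range taken on the double positive population between DMSO and positive control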
* marks the source's active call; other numbers are inactive results; i = inactive; · = no result shown; + = active, no number.

SMILES | VLA-4 inh | Platelet DG rel | Myeloid diff MLP | SENP1 inh | Myeloid diff CP1 | GFP autofluor
Nc1ccc(-c2cnc3ccccc3n2)cc1 | 1 | 3 | i | -37 | · | ·
O=[N+]([O-])c1ccc(/C=N/Nc2ncccc2[N+](=O)[O-])s1 | -7 | 13 | i | 9 | i | 0
COC(=O)C1=CN(Cc2ccc(OC)c(OC)c2)C=C(C(=O)OC)C1c1cccc(F)c1 | -20 | 8 | + | -164 | i | 2
CCOc1ccc(NC(=S)N2c3ccccc3CC2C)cc1 (stereo not given) | 1 | 3 | i | -5 | i | 0
COc1cccc(/C(O)=C/c2nc3ccc(C(=O)NCCc4ccc(Cl)cc4)cc3[nH]c2=O)c1 | · | -1 | + | -26 | i | 0
CC(=O)Nc1cc(-c2ccc(CO)cc2)cn2c(-c3ccc(F)c(Cl)c3)cnc12 | · | · | + | -12 | i | 3
O=C(NCCCNc1ccc(C(F)(F)F)cc1[N+](=O)[O-])c1ccc(Cl)cc1 | -1 | 14 | i | 6 | · | ·
COc1ccc(Cn2c(C)nc3c(c2=O)c2nc4ccccc4nc2n3Cc2ccco2)cc1 | · | · | i | -94 | i | 0
CCn1c(-c2ccc(F)cc2)n[nH]c1=S | 10 | 0 | i | 2 | i | 0
CC1(C)O[C@H]2CC(=O)OC[C@@]23C1CC(=O)[C@]1(C)C3CC[C@@]2(C)[C@H](c3ccoc3)OC(=O)[C@H]3O[C@]321 (stereo not given in full) | 9 | · | + | 0 | i | 0
O=c1oc2ccccc2nc1/C=C(\O)c1ccccc1 | -5 | -9 | i | 1 | · | ·
CC(/C=N/NC(=O)CSc1n[nH]c(=O)[nH]c1=O)=C\c1ccccc1 | 5 | -2 | i | 2 | i | 0
CCOc1ccccc1N(CC(=O)NC1CCCCC1)S(=O)(=O)c1ccccc1 | 14 | 7 | i | -1 | · | ·
CCC1(c2ccccc2)NC(=O)N(CC(=O)Nc2cccc(C#N)c2)C1=O (stereo not given) | 12 | 7 | + | -1 | i | 0
O=C1CSC(=Nc2ccc(F)cc2)N1 | -11 | 3 | + | -3 | i | 0
CCc1nc(OCc2ccccc2)c2sc3nc4c(cc3c2n1)COC(C)(C)C4 | 5 | 4 | i | -1 | i | 0
O=C(Nc1ccc(S(=O)(=O)N2CCCCC2)cc1)C1CC(=O)N(c2ccc(Cl)cc2)C1 (stereo not given) | 4 | 1 | i | 2 | · | ·
COc1ccc(NC(=O)N2CCCC2C(=O)NCCc2ccccc2)cc1 (stereo not given) | 8 | 2 | i | 1 | i | 0
COC(=O)C[C@@H]1C=C[C@@H](NC(=O)c2ccccc2F)[C@@H](CO)O1 | · | · | i | 1 | i | 0
O=C(O)C1C2C=CC(C2)C1C(=O)OC1CC2CCC1C2 (stereo not given) | 3 | 5 | + | 3 | i | 0
Cc1cc(N2CCN(C(c3ccnc4ccccc34)c3nnnn3-c3c(C)cccc3C)CC2)c2ccccc2n1 (stereo not given) | · | · | i | -2 | i | 0
Cc1sc2ncnc(N=Nc3c(O)[nH]c4ccccc34)c2c1C | -66 | -25 | i | 18 | · | ·
CC(C)(C)c1ccc(C(=O)NC(Cc2ccccc2)C(=O)O)cc1 (stereo not given) | -5 | -3 | i | 0 | i | 0
CC(=O)Nc1cc(-c2ccc(C(=O)N3CCOCC3)cc2)cn2c(-c3cccc(C(C)=O)c3)cnc12 | · | · | i | 2 | · | ·
CCCCn1c2c(c(=N)c3c1CCC3)CCC2 | -5 | · | i | 1 | i | 0
CCc1ccc(NC2CC(=O)N(c3ccc(OC)cc3OC)C2=O)cc1 (stereo not given) | -11 | · | i | 3 | i | 1
Cc1ccc(S(=O)(=O)Nc2cc(S(=O)(=O)N3CCOCC3)ccc2NCC2CCCO2)cc1 (stereo not given) | 2 | · | i | -2 | · | ·
Cc1ccc(S(=O)(=O)NCCC(=O)Nc2ccc3c(c2)OCO3)cc1 | -9 | · | i | 1 | i | 1
Cc1nonc1OCCNc1ccc([N+](=O)[O-])cc1[N+](=O)[O-] | 16 | · | i | -23 | · | ·

Screens as filed in PubChem BioAssay.
